Key:
[1] = target: litchi lectin (Litchi chinensis seed lectin) (Litchi chinensis); assay: native gel or EMSA
litchi lectin = assay: tryptophan fluorescence quenching; assay type: binding, Litchi chinensis; settings: free lectin; 150 mM NaCl, 10 mM CaCl2, pH 7.5, 298 K; n = 0.9
In short: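 Steady-state fluorescence emission spectra of dilute lectin solutions (10−4−10−6 M) recorded at 298 K in 1 cm path-length quartz cells on a fluorescence spectrophotometer. UV–vis absorption spectra were taken under the same conditions.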

stoichiometry N [1] | Ka/ (10^4) (M^-1) (litchi lectin) | Compound
2 |  | litchi lectin (Litchi chinensis seed lectin) (natural protein)
 | 4.9 (±0.2)×10^4 | OC[C@H]1O[C@H](O[C@H]2[C@H](O)[C@@H](O)C(O)O[C@@H]2CO)[C@H](O)[C@@H](O)[C@@H]1O (some centres unmarked) [maltose]

— PMC5689159 (Biochemistry and Biophysics Reports, 2016)
